# Measurements from ChEMBL document CHEMBL1144854, “Synthesis and biological evaluation of novel 6-substituted 5-alkyl-2-(arylcarbonylmethylthio)pyrimidin-4(3H)-ones as potent non-nucleoside HIV-1 reverse transcriptase inhibitors” (Bioorg Med Chem, 2008).
# Active and inactive are the calls of the source. The rule behind the calls is not given here.
# Experiments:
# [1] = tested on: Human immunodeficiency virus 1; experiment: Antiviral activity against HIV1 3B infected in MT4 cells by MTT; type: functional, organism-based; settings: Human immunodeficiency virus 1, 3B
# Procedure, shortened: (§1)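 MT-4 cells at 1 × 10^5 cells/mL were infected at MOI 0.02 with virus stocks pre-titrated in MT-4 cells (CCID50) and immediately plated onto serial compound dilutions. Compound stocks were 50 mM in DMSO. Viable cells were counted by MTT after 4 days at 37 °C. EC50 is the concentration giving 50% protection from viral cytopathicity, as the mean of ≥2 separate experiments.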
# [2] = tested on: Human immunodeficiency virus 2; experiment: Antiviral activity against HIV2 ROD infected in MT4 cells by MTT; type: functional, organism-based; settings: Human immunodeficiency virus 2, ROD; procedure, shortened: as §1
# [3] = Cytotoxicity against human MT4 cells; type: cell-based
# Procedure, shortened: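 Uninfected MT-4 cells were run in parallel with the antiviral plates: serial compound concentrations from 50 mM DMSO stocks, 4 days at 37 °C, viability by MTT. CC50 is the concentration cutting viability by 50%, as the mean of ≥2 separate experiments.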
# [4] = Selectivity index, ratio of CC50 for human MT4 cells to EC50 for HIV1 3B; type: functional
# [5] = tested on: Human immunodeficiency virus 1; experiment: Antiviral activity against HIV1 RES056 infected in MT4 cells by MTT; type: functional, organism-based; settings: Human immunodeficiency virus 1, RES056, MT4; procedure, shortened: as §1
# [6] = Selectivity index, ratio of CC50 for human MT4 cells to EC50 for HIV1 RES056
# MT4 = experiment: as above
Compound,EC50 [1] [µM],EC50 [2] [µM],CC50 [3] [µM],Ratio CC50/EC50 [4],EC50 [5] [µM],Ratio CC50/EC50 [6],Activity (MT4)
CCc1c(Cc2cc(C(F)(F)F)cc(C(F)(F)F)c2)nc(SCC(=O)c2ccc(OC)cc2)[nH]c1=O,0.79,> 236,> 236,>299,–,–,–
COc1ccc(C(=O)CSc2nc(Cc3cc(C(F)(F)F)cc(C(F)(F)F)c3)c(C)c(=O)[nH]2)cc1,46.1,> 242,> 242,>5,–,–,–
COc1ccc(C(=O)CSc2nc(Cc3ccccc3Br)c(C)c(=O)[nH]2)cc1,0.63,> 272,> 272,>432,–,–,–
Cc1cn([C@H]2C[C@H](N=[N+]=[N-])[C@@H](CO)O2)c(=O)[nH]c1=O [ZIDOVUDINE],0.005,–,> 93.5,>17990,0.006,>15592,–
CCc1c(Cc2ccc(Br)cc2)nc(SCC(=O)c2ccc(OC)cc2)[nH]c1=O,7.94,> 264,> 264,>33,–,–,–
COc1ccc(C(=O)CSc2nc(Cc3cc(C)cc(C)c3)c(C)c(=O)[nH]2)cc1,0.054,60.6,> 308,>5704,> 308,–,inactive
CCc1c(Cc2cc(C)cc(C)c2)nc(SCC(=O)c2ccc(OC)cc2)[nH]c1=O,0.018,52.8,≥ 239,>=13278,> 239,–,–
COc1ccc(C(=O)CSc2nc(C(c3ccccc3)c3ccccc3)c(C)c(=O)[nH]2)cc1,1.38,> 274,> 274,>199,–,–,–
Cc1c(Cc2cccc3ccccc23)nc(SCC(=O)c2ccccc2)[nH]c1=O,0.22,≥ 42.2,≥ 305,>=1386,–,–,–
COc1ccc(C(=O)CSc2nc(Cc3cccc(O)c3)c(C)c(=O)[nH]2)cc1,4.44,> 59,70,16,–,–,–
COc1ccc(C(=O)CSc2nc(Cc3cccc(Br)c3)c(C)c(=O)[nH]2)cc1,0.89,203,≥ 196,>=220,–,–,–
COc1ccc(C(=O)CSc2nc(Cc3ccc(Br)cc3)c(C)c(=O)[nH]2)cc1,8.97,≥ 226,> 272,>30,–,–,–
CC(C)Nc1cccnc1N1CCN(C(=O)c2cc3cc(NS(C)(=O)=O)ccc3[nH]2)CC1 [DELAVIRDINE],0.072,–,> 3.62,>50,> 3.62,–,–
CCc1c(Cc2cccc(Br)c2)nc(SCC(=O)c2ccc(OC)cc2)[nH]c1=O,0.16,> 142,142,887,–,–,–
COc1ccc(C(=O)CSc2nc(Cc3c(Cl)cccc3Cl)c(C)c(=O)[nH]2)cc1,0.044,> 278,> 278,>6318,–,–,–
CCc1c(Cc2cc(C)cc(C)c2)nc(SCC(=O)c2ccccc2)[nH]c1=O,0.01,154,> 318,>31800,19.8,>16,–
CCc1c(Cc2ccc(-c3ccccc3)cc2)nc(SCC(=O)c2ccc(OC)cc2)[nH]c1=O,> 266,> 266,> 266,–,–,–,–
"O=C1Nc2ccc(Cl)cc2C(C#CC2CC2)(C(F)(F)F)O1 (single isomer, unassigned) [EFAVIRENZ]",–,–,> 6.34,–,–,–,–
CCc1c(Cc2ccccc2Br)nc(SCC(=O)c2ccc(OC)cc2)[nH]c1=O,0.04,> 187,187,4675,–,–,–
CCc1c(C(c2ccccc2)c2ccccc2)nc(SCC(=O)c2ccc(OC)cc2)[nH]c1=O,3.49,> 266,> 266,>76,–,–,–
